Compound activity deposited in PubChem BioAssay by Broad Institute.
Shown is part of a subset that was picked to be rich in hits.
T cruzi intra: blocks T. cruzi growth inside host cells; 22,000 tested, 4.9% active; intracellular Trypanosoma cruzi in host cells, plate reader; AID 651903; activity score (inhibition), % at 5.01 µM; in the data active = activity score above about 55%;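 also: parasites and compound incubated about four days before reading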
A1 apoptosis 2: compounds inhibiting A1, read as caspase activation; MEF A1-2A-BIM cells, caspase-Glo luminescence, 3 h; percent of clofoctol response, DMSO zero; caspase activation, % (no concentration beside the values); 24,000 tested, under 10 active; AID 2465; in the data active = caspase activation above about 5.9%
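System: mouse embryonic fibroblasts co-expressing A1 and BIM (A1-2A-BIM), primed for A1 dependence; amount: 2500 cells/well; doses: 50 nL pinned compound; schedule: cells settled overnight, compound exposure 3 h at 37 °C, 5% CO2; detection: Caspase-Glo 3/7 luminescence, 1 h at room temperature; read-out: Caspase-3/7 activation, seen as rise in luminescence signal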
INS-1E ATP HTS: preserves ATP levels in cytokine-treated INS-1E cells; INS-1E cytokine-induced death, ATP luminescence, 48 h; normalised: neutral wells 0, positive control 100; protection from cytokine-induced ATP loss, % at 10 µM; 20,000 tested, 0.1% active;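 active = mean replicate protection from cytokine-induced ATP loss at least 50% and at least 75% of replicates each reaching 50%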
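assay system = INS-1E rat insulinoma cells | amount = 8000 cells per well | medium = phenol-red-free RPMI with 5% fetal bovine serum | doses = one compound concentration, pin transfer | timing = 48 h cytokine plus compound treatment, 10 min reagent incubation | also added = IL-1β, TNF-α and IFN-γ cytokine mix | signal = CellTiter-Glo luminescence measuring cellular ATP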
Of the large screens only hits and unclear results are named; the others gave an inactive call.

C[C@@H]1CN([C@H](C)CO)C(=O)c2cccc(NC(=O)c3ccncc3)c2O[C@H]1CN(C)Cc1ccc(-c2ccccc2)cc1	T cruzi intra 84 (no result: A1 apoptosis 2)
Cc1ccc(S(=O)(=O)Nc2ccc3c(c2)CC(=O)N([C@H](C)CO)C[C@@H](C)[C@H](CN(C)Cc2ccc4c(c2)OCO4)O3)cc1	T cruzi intra 61
COc1cccc(S(=O)(=O)N(C)C[C@@H]2Oc3ncc(-c4ccccc4)cc3C(=O)N([C@H](C)CO)C[C@@H]2C)c1	none (no result: A1 apoptosis 2)
C[C@H](CO)N1C[C@H](C)[C@H](CN(C)Cc2ccc(Oc3ccccc3)cc2)Oc2c(NC(=O)Nc3ccc(F)cc3)cccc2C1=O	none
C[C@H]1CN([C@@H](C)CO)C(=O)Cc2cc(NS(C)(=O)=O)ccc2O[C@@H]1CN(C)Cc1ccc(Cl)c(Cl)c1	T cruzi intra 64
CC(C)(C)OC(=O)N1CCC[C@H]1/C=N/NC(=O)CCCCCC(=O)O	none (no result: A1 apoptosis 2)
C[C@H](CO)N1C[C@H](C)[C@H](CN(C)Cc2ccc3c(c2)OCO3)Oc2ncc(-c3cc4ccccc4o3)cc2C1=O	T cruzi intra 78 (no result: INS-1E ATP HTS)
C[C@H](CO)N1C[C@H](C)[C@@H](CN(C)Cc2ccc(Oc3ccccc3)cc2)Oc2ccc(NC(=O)Nc3cccc4ccccc34)cc2CC1=O	none (no result: T cruzi intra, INS-1E ATP HTS)
C[C@H](CO)N1C[C@H](C)[C@H](CN(C)S(=O)(=O)c2ccc(F)cc2)Oc2ncc(C#Cc3cccc(F)c3)cc2C1=O	T cruzi intra 65 (no result: INS-1E ATP HTS)
Cc1ccc(S(=O)(=O)Nc2ccc3c(c2)C(=O)N([C@@H](C)CO)C[C@@H](C)[C@@H](CN(C)Cc2ccc(Cl)c(Cl)c2)O3)cc1	T cruzi intra 64 (no result: A1 apoptosis 2)
C[C@@H]1CN([C@H](C)CO)C(=O)c2cc(NC(=O)CCCN(C)C)ccc2O[C@@H](C)CCCCO[C@H]1CN(C)S(=O)(=O)c1cccs1	none (no result: T cruzi intra, INS-1E ATP HTS)
C[C@H](CO)N1C[C@H](C)[C@H](CN(C)CC2CCCCC2)Oc2ccc(NC(=O)Nc3cccc4ccccc34)cc2CC1=O	T cruzi intra 61 (no result: A1 apoptosis 2)
C[C@H](CO)N1C[C@H](C)[C@@H](CN(C)Cc2ccc(C(F)(F)F)cc2)OCc2cnnn2CCCC1=O	T cruzi intra 60.6 (no result: INS-1E ATP HTS)
CC(C)NC(=O)Nc1cccc2c1O[C@H](CN(C)Cc1ccc(C(=O)Nc3ccccc3N)cc1)[C@H](C)CN([C@H](C)CO)C2=O	none
COC(=O)CCCCCCC(=O)N/N=C/C[C@H](O)[C@H](O)[C@@H](C)O	none (no result: A1 apoptosis 2)
C[C@H]1CN([C@@H](C)CO)C(=O)Cc2cc(NS(=O)(=O)c3ccc(F)cc3)ccc2O[C@@H]1CN(C)Cc1ccc(Cl)c(Cl)c1	T cruzi intra inconclusive (no result: A1 apoptosis 2)
C[C@@H]1CCCCO[C@H](CN(C)C(=O)Nc2ccc(C(F)(F)F)cc2)[C@@H](C)CN([C@@H](C)CO)C(=O)c2cc(NC(=O)Nc3ccc(C(F)(F)F)cc3)ccc2O1	none (no result: T cruzi intra, INS-1E ATP HTS)
COC(=O)CCCCCCC(=O)N/N=C/c1ccccc1C	none (no result: A1 apoptosis 2)
CC(C)(C)OC(=O)N1CCC[C@H]1/C=N/NC(=O)CCCCCC(=O)NO	none (no result: T cruzi intra, INS-1E ATP HTS)
C[C@H](CO)N1C[C@H](C)[C@H](CN(C)Cc2ccc(Cl)c(Cl)c2)Oc2ccc(NS(=O)(=O)c3ccc(Cl)cc3)cc2CC1=O	none (no result: A1 apoptosis 2)
COc1ccc(S(=O)(=O)Nc2ccc3c(c2)C(=O)N([C@@H](C)CO)C[C@H](C)[C@@H](CN(C)C(=O)Nc2ccc(C(F)(F)F)cc2)OCCCC[C@@H](C)O3)cc1	none (no result: T cruzi intra, INS-1E ATP HTS)
C[C@H](CO)N1C[C@H](C)[C@H](CN(C)S(=O)(=O)c2cccs2)Oc2ncc(-c3cc4ccccc4o3)cc2C1=O	T cruzi intra 67 (no result: INS-1E ATP HTS)
C=CC(CO)NS(=O)(=O)c1ccc(Br)cc1 (stereo unspecified)	none (no result: T cruzi intra, INS-1E ATP HTS)
C[C@@H]1CCCCO[C@@H](CN(C)C(=O)Nc2ccc(F)cc2)[C@@H](C)CN([C@H](C)CO)C(=O)c2cc(NS(=O)(=O)c3ccc(Cl)cc3)ccc2O1	T cruzi intra 65
C[C@H](CO)N1C[C@H](C)[C@H](CN(C)S(=O)(=O)c2ccc(C#N)cc2)Oc2ncc(C#Cc3ccc(C(F)(F)F)cc3)cc2C1=O	T cruzi intra 87
C[C@H](CO)N1C[C@H](C)[C@H](CN(C)S(=O)(=O)c2ccc(C#N)cc2)Oc2ncc(-c3cccc(C(F)(F)F)c3)cc2C1=O	none (no result: INS-1E ATP HTS)
C[C@@H]1CCCCO[C@@H](CN(C)C(=O)Nc2ccc(C(F)(F)F)cc2)[C@@H](C)CN([C@H](C)CO)C(=O)c2cc(NS(=O)(=O)c3ccc(F)cc3)ccc2O1	T cruzi intra 71
C[C@@H]1CN([C@H](C)CO)C(=O)Cc2cc(NS(=O)(=O)c3ccc(Cl)cc3)ccc2O[C@@H]1CN(C)Cc1ccc(Cl)c(Cl)c1	T cruzi intra 67 (no result: A1 apoptosis 2)
C[C@@H]1CN([C@@H](C)CO)C(=O)Cc2cc(NS(=O)(=O)c3ccccc3)ccc2O[C@@H]1CN(C)Cc1ccc(Cl)c(Cl)c1	none (no result: A1 apoptosis 2)
C[C@H]1CN([C@@H](C)CO)C(=O)Cc2cc(NC(=O)Nc3cccc4ccccc34)ccc2O[C@@H]1CN(C)Cc1ccc2c(c1)OCO2	T cruzi intra 64
C[C@H]1CN([C@@H](C)CO)C(=O)Cc2cc(NS(=O)(=O)c3ccc(Cl)cc3)ccc2O[C@@H]1CN(C)Cc1ccc(Cl)c(Cl)c1	none (no result: A1 apoptosis 2)
C[C@@H]1CN([C@@H](C)CO)C(=O)c2cccc(NC(=O)c3ccncc3)c2O[C@H]1CN(C)Cc1ccc(C(=O)O)cc1	none
C[C@@H]1CCCCO[C@@H](CN(C)Cc2ccc(C(=O)Nc3ccccc3N)cc2)[C@@H](C)CN([C@H](C)CO)C(=O)c2cc(NC(=O)Nc3ccc(F)cc3)ccc2O1	none (no result: A1 apoptosis 2)
COc1ccc(CN(C)C[C@@H]2Oc3ccc(NC(=O)Nc4cccc5ccccc45)cc3CC(=O)N([C@H](C)CO)C[C@H]2C)cc1	T cruzi intra 65
Cc1ccc(S(=O)(=O)Nc2ccc3c(c2)C(=O)N([C@@H](C)CO)C[C@H](C)[C@@H](CN(C)Cc2ccc(Cl)c(Cl)c2)O3)cc1	none (no result: A1 apoptosis 2)
C[C@H](CO)N1C[C@H](C)[C@H](CN(C)Cc2ccccc2)Oc2ncc(-c3cc4ccccc4o3)cc2C1=O	T cruzi intra 59.0 (no result: INS-1E ATP HTS)
O=C(N/N=C/c1ccc(F)cc1)c1ccccc1O	none
C[C@@H]1CCCCO[C@@H](CN(C)C(=O)Nc2ccc(C(F)(F)F)cc2)[C@@H](C)CN([C@H](C)CO)C(=O)c2cc(NC(=O)Cc3ccccc3)ccc2O1	T cruzi intra 59 (no result: A1 apoptosis 2)
CCCC(O)C#Cc1cnc2c(c1)C(=O)N([C@H](C)CO)C[C@H](C)[C@H](CN(C)S(=O)(=O)c1cccs1)O2 (stereo partly specified)	none (no result: INS-1E ATP HTS)
C[C@H](CO)N1C[C@H](C)[C@H](CN(C)S(C)(=O)=O)Oc2ncc(C#Cc3ccc(C(F)(F)F)cc3)cc2C1=O	none (no result: INS-1E ATP HTS)
C[C@@H]1CCCCO[C@@H](CN(C)C(=O)Nc2ccc(C(F)(F)F)cc2)[C@@H](C)CN([C@H](C)CO)C(=O)c2cc(NC(=O)CCC(F)(F)F)ccc2O1	none (no result: A1 apoptosis 2)
C[C@H]1CN([C@@H](C)CO)C(=O)c2cc(NC(=O)Nc3ccc(F)cc3)ccc2O[C@H]1CN(C)Cc1ccc(-c2ccccc2)cc1	T cruzi intra 64.9 (no result: A1 apoptosis 2)
COC(=O)[C@H](Cc1ccc(N=[N+]=[N-])cc1)N1CC2=C[C@H]([C@@H](O)Cc3ccccc3)n3c(=O)n(C)c(=O)n3[C@@H]2[C@@H](C2CC2)O1	none (no result: T cruzi intra, INS-1E ATP HTS)
C[C@H](CO)N1C[C@H](C)[C@H](CN(C)S(=O)(=O)c2cccs2)Oc2ncc(C#CCN(C)C)cc2C1=O	none (no result: A1 apoptosis 2, INS-1E ATP HTS)
